# An excerpt weighted towards active compounds, which were near 1.9% of everything screened.
# Efflux pump inh: antifungal efflux pump inhibition, Nile Red retention. S. cerevisiae Candida pump triplex. inhibition, % at 10 µM. 330,000 compounds, 0.44% hits;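 active means plate passing quality check with inhibition over a set limit, or well fluorescence over plate mean plus 4 SD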;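 further: Nile Red retained in pooled yeast measured as flow cytometry median fluorescence; 0% = buffer negative control and 100% = Enniatin B positive control; higher means more Nile Red kept so more efflux inhibition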
# FGF22 binding: binders of recombinant human FGF22 by thermal shift; 340,000 compounds, 1.5% hits; Q9HCT0; SYPRO orange fluorescence; percent of sucrose octasulfate shift, DMSO zero; activity (Tm shift, normalised), % at 9.99 µM;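 active means mean Tm shift, scaled 0 neutral to 100 positive control, at about 1.3% or above, every replicate too, limit read from the data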
# Target sequence (Q9HCT0 whole entry, looked up): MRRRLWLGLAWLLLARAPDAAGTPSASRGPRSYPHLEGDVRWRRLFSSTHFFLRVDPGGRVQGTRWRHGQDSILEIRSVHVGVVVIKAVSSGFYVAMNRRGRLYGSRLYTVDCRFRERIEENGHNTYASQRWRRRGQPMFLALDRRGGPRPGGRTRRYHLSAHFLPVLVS
# ASAP1 GAP inh: blocks human ASAP1-stimulated Arf1 GTP hydrolysis | Q9ULH1 | GDP FP detection | AID 624377 | inhibition, % at 16.5 µM | 360,000 compounds, 0.19% hits; in the data active means inhibition above about 25%;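 further: 0% = vehicle with enzyme and substrate and 100% = no enzyme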
# ARFGAP1 inh: inhibits rat ARF GTPase activating protein 1; Q62848; Arfgap1-stimulated ARF1 GTP hydrolysis, GDP FP detection; inhibition, % at 16.5 µM; 360,000 compounds, 0.26% hits; AID 651572;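 active means inhibition above a per-plate limit, mean inhibition of low control wells plus 3 SD, cut at about 25% in these data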;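 further: 0% = DMSO wells with enzyme and 100% = wells lacking Arfgap1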
# Target sequence (Q62848 1-136 limits assumed): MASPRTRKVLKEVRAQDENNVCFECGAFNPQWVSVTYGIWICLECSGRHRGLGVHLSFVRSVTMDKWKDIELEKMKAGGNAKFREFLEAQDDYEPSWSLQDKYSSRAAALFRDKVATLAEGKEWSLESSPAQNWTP
#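 Replicates: Single well per compound | Assay system: Truncated rat Arfgap1 GAP domain | Control set: No-Arfgap1 wells (100%) versus DMSO full-reaction wells (0%) | Times: Enzyme reaction 120 min at 25 °C after 20 min preincubation | Reagent: Human ARF1(Δ1-17)-GTP substrate | Measured by: Tracer-displacement fluorescence polarization with EDTA stop, 620/688 nm | Measure: Percent inhibition of Arfgap1-stimulated GTP hydrolysis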
# Rtt109 Vps75: inhibitors of Candida albicans Rtt109/Vps75 histone acetyltransferase. Q5AAJ8. purified Rtt109/Vps75, ThioGlo CoA-SH fluorescence, 4 h. inhibition, % at 34.9 µM. 330,000 compounds, 0.16% hits;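 active means inhibition of at least 50% in every replicate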
# Target sequence (Q5AAJ8 whole entry, looked up): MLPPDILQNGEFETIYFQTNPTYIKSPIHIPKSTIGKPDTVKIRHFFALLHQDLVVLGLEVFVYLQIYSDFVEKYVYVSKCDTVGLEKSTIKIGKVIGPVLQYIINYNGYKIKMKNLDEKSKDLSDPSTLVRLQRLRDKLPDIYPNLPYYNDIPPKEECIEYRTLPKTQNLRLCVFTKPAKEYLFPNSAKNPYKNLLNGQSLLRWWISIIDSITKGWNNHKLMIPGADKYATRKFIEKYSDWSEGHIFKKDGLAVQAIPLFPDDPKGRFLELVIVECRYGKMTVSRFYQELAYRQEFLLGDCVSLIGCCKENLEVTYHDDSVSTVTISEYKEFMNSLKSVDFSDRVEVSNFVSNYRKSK
# Yeast cmpd fluor: compound fluorescence in yeast efflux pump counter-screen; S. cerevisiae AD/pABC3, flow cytometry; fluorescence ratio to DMSO, % at 10 µM; 1,700 compounds, 4% hits; shares compounds with Efflux pump inh;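 active means fluorescence ratio to DMSO above its plate's cutoff, the plate mean ratio plus 5 SD, cut at about 210% in these data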;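 further: unstained yeast with no Nile Red so the signal is compound autofluorescence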
# CaMdr1 efflux inh: Candida Mdr1 efflux pump inhibition; 1,700 compounds, 1% hits; shares compounds with Efflux pump inh; S. cerevisiae AD/CaMDR1, Nile Red efflux, flow cytometry; inhibition, % at 10 µM; in the data active means inhibition above about 26%;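 further: 0% = DMSO vehicle and 100% = reference inhibitor; higher means more Nile Red retained so more efflux inhibition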
# CaCdr2 efflux inh: inhibitors of Candida albicans Cdr2 efflux pump; shares compounds with Efflux pump inh; Nile Red retention ratio vs DMSO, % at 10 µM; 1,700 compounds, 4% hits; AID 588520; S. cerevisiae AD/CaCDR2, Nile Red retention, flow cytometry; in the data active means Nile Red retention ratio vs DMSO above about 190%;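 further: higher ratio means more blocking of Cdr2 efflux of the dye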
# Cdr1 pump inh: inhibitors of Candida albicans Cdr1 efflux pump; shares compounds with Efflux pump inh; S. cerevisiae AD/CaCDR1, Nile Red efflux, flow cytometry; inhibition, % at 10 µM; 1,700 compounds, 1% hits; AID 588522;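 active means inhibition above the screen-wide mean plus twice its standard deviation, cut at about 32% in these data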
# * = called active by the depositor; . = not tested or not shown.
SMILES,Efflux pump inh,FGF22 binding,ASAP1 GAP inh,ARFGAP1 inh,Rtt109 Vps75,Yeast cmpd fluor,CaMdr1 efflux inh,CaCdr2 efflux inh,Cdr1 pump inh
NC(=O)c1nsc(C(=O)N(c2ccccc2)C(C(=O)NCc2ccc(F)cc2)c2ccco2)c1N (stereo unspecified),0.5*,-0.2,13.3,-11.0,-22.0,101.7,0.0,111.6,0.0
COc1ccc2c(-c3ccc(OCCN4CCOCC4)cc3)c(-c3ccccc3OC)sc2c1,0.5,.,.,.,-1.7,104.6,-0.2,93.5,0.1
CO/N=C/C(=N\Nc1ccc(OC)cc1)C(=O)c1ccc(F)cc1,0.0,0.6,11.2,-2.6,1.7,.,.,.,.
O=C(Nc1sc2c(c1C(=O)O)CCC2)c1ccccc1Cl,0.5*,-0.2,-10.6,4.9,4.4,100.3,-0.1,107.2,0.0
Cc1cc2ccccc2n1CCNC(=O)c1ccc(Br)o1,1.3*,0.0,10.9,-2.8,-5.0,100.0,-0.1,94.0,-0.1
COC(=O)C(Cc1ccccc1)NC(=O)CCNC(=O)c1ccco1 (stereo unspecified),0.8*,-0.3,2.2,9.2,1.4,90.8,0.1,84.8,-0.1
Cc1ccc(-n2nc3c(=O)n(CCCC(=O)NCCN4CCN(C)CC4)nc(C)c3c2C)cc1,5.4*,-0.3,-2.2,-4.5,4.7,104.5,-0.5,98.5,-0.1
CC(=O)NC(CC(=O)NCCOc1ccccc1F)c1ccccc1 (stereo unspecified),-0.1,0.1,-4.1,2.5,7.7,.,.,.,.
O=C(NCc1cccs1)C1CCCN(C(=O)Nc2ccc(F)cc2)C1 (stereo unspecified),0.0,0.2,4.4,1.9,-11.1,.,.,.,.
COc1ccc(S(=O)(=O)NC(C)C(=O)NCc2cccnc2)cc1OC (stereo unspecified),0.0,-0.1,0.3,5.2,-0.6,.,.,.,.
COc1ccc(CNC(=O)C[C@H]2C=C[C@@H](NC(=O)Nc3ccc4c(c3)OCO4)[C@@H](CO)O2)cc1,.,-0.1,.,.,.,.,.,.,.
O=C(Nc1sc2c(c1C(=O)O)CCCC2)c1ccccc1Cl,-0.2,-0.1,-15.1,-2.1,-4.5,.,.,.,.
COc1ccc2oc(C(=O)N3CCN(S(=O)(=O)c4cccc([N+](=O)[O-])c4)CC3)c(C)c2c1,0.0,-0.1,8.9,5.4,8.1,.,.,.,.
CCCCN1C(N)=NC[C@@H]1Cc1ccc(O)cc1,-0.1,0.3,-1.8,10.7,-2.0,97.6,-0.3,105.1,-0.1
CC(C)(C)n1nnnc1C(c1cccnc1)N1CCN(c2cccc(C(F)(F)F)c2)CC1 (stereo unspecified),0.0,.,3.0,5.9,6.4,.,.,.,.
O=C(CCCOc1ccccc1)Nc1ccccc1C(F)(F)F,10.2*,.,-17.7,-3.9,-3.2,100.3,-0.1,105.1,0.0
COc1cc(NC(=O)c2cc(-c3ccccc3)nc3c2cnn3C(C)C)cc(OC)c1OC,1.0*,.,.,.,6.9,100.2,-0.2,99.3,-0.5
O=C(COC(=O)c1cc(Cl)cc(Cl)c1)NCCN1C(=O)CSC1=O,-0.1,-0.1,-0.1,-1.3,-4.7,104.7,-0.2,99.6,0.0
Cn1ncc(Cl)c1C(=O)Nc1sc2c(c1C(N)=O)CCC2,0.0,.,-7.8,-4.4,8.5,92.1,-0.2,98.5,0.0
COc1cc(OC)c(-c2noc(C(=O)OC(C)(C)C)c2C(=O)OC(C)(C)C)c(OC)c1,1.2*,.,-2.6,5.7,-3.4,97.2,0.1,93.2,-0.1
Cc1ccc(Cl)cc1N1CCN(c2cccc[n+]2C)CC1,2.2*,.,-0.8,4.4,-3.0,95.5,-0.2,92.2,0.0
O=C(NCc1ccc2c(c1)OCO2)c1ccc(Br)cc1,0.7,0.1,-8.6,6.5,-1.2,.,.,.,.
O=C(COC(=O)c1ccc(Cl)cc1O)NCCN1C(=O)CSC1=O,0.1,0.0,2.6,-5.2,-18.2,108.3,0.0,112.0,0.0
O=P(c1ccccc1)(c1ccccc1)c1cc(Br)cc(Br)c1OCCO,0.0,-0.2,9.4,3.3,-10.6,.,.,.,.
O=C(O)c1cccc(-c2ccc(/C=c3/sc4nc5ccccc5n4c3=O)o2)c1,3.9*,0.2,7.0,-9.5,3.8,132.5,0.1,262.1*,0.3
SMILES,Efflux pump inh,FGF22 binding,ASAP1 GAP inh,ARFGAP1 inh,Rtt109 Vps75,Yeast cmpd fluor,CaMdr1 efflux inh,CaCdr2 efflux inh,Cdr1 pump inh
CC(CSc1n[nH]c(=S)s1)c1ccccc1 (stereo unspecified),.,-0.2,3.1,-6.9,-0.1,.,.,.,.
CCN(CC)c1ccc(/C=C/c2cc(-c3ccccc3)c3ccccc3n2)cc1,1.9*,-0.2,11.2,-1.8,-3.7,125.1,1.2,142.3,0.8
CC(C)C(=O)N1CCC2(CC1)Oc1ccc(F)cc1C(=O)C21CC(c2ccc(Cl)cc2)=NO1 (stereo unspecified),36.0*,0.0,19.0,1.8,-16.0,99.0,1.9,113.8,0.3
COc1cc2c(cc1OC)CN(c1nc(CN3CCOCC3)nc3sc4c(c13)CCC(C)C4)CC2 (stereo unspecified),98.3*,.,4.7,-8.6,2.8,100.4,5.9,112.3,81.9*
CC(C)C(=O)Nc1ccc(C(=O)N/N=C/c2cc(Br)cc(Br)c2O)cc1,0.1,0.3,12.0,-0.9,-6.3,.,.,.,.
COc1ccc(-c2cc(=O)n(-c3ccc([N+](=O)[O-])cc3)[nH]2)cc1,13.8*,.,6.9,9.1,3.7,86.5,-0.3,104.2,-0.1
NC1=NC[C@@H](Cc2ccc(O)cc2)N1CCc1cccc(F)c1,0.0,0.1,7.6,3.3,4.5,109.5,0.1,97.7,-0.1
COc1ccc(C#Cc2ccc([C@@H]3[C@H](CO)N4CCCCN(Cc5ccccc5F)C[C@@H]34)cc2)cc1,.,-0.2,.,.,.,.,.,.,.
CCc1nc2c(OCc3ccc(F)c(F)c3)cccn2c1N(C)C(=O)C(C)C,.,-0.2,3.7,-0.9,.,.,.,.,.
CCC(NC(=O)CCc1nnc(-c2cc(C)on2)o1)C12CC3CC(CC(C3)C1)C2 (stereo unspecified),-0.2,0.0,-3.1,-9.3,6.1,.,.,.,.
CCC(C(=O)Nc1cc(F)ccc1F)n1nc(C)c2c(C)n(-c3ccc(C)cc3)nc2c1=O (stereo unspecified),5.0*,0.2,-4.4,-5.7,11.3,83.2,-0.1,98.1,0.0
CC(=O)Nc1ccc2c3c(cccc13)C(=O)N(c1ccccc1)C2=O,0.1,0.2,-5.1,7.8,-1.7,.,.,.,.
CCOC(=O)c1nc(Nc2ccccc2C)c2ccccc2n1,0.9*,-0.1,-6.9,12.1,4.5,104.0,0.1,109.4,0.0
CCCCN1C2=NCCCN2c2ccccc21,0.1,.,-2.9,2.8,2.7,.,.,.,.
Cc1nn(CCC(=O)NCc2ccc(OC(C)C)cc2)c(=O)c2nn(-c3ccccc3)c(C)c12,0.3,-0.1,4.1,12.4,-5.2,113.2,0.0,110.2,0.1
